NR1D1 modulator = modulators of human Rev-erb alpha DNA binding | P20393 | Rev-erbα–FITC-DNA binding, fluorescence polarization, 90 min | activity, % at 10 µM | 370,000 compounds, 0.79% hits | AID 1259318;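 active means activity above about 14%, limit read from the data; passing the limit was not always enough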
PG9 Ab binder = binds the HIV-1 gp120 antibody PG9 | TR-FRET gp120-PG9 antibody binding | inhibition, % at 6.7 µM | 360,000 compounds, 0.43% hits; in the data active means inhibition above about 8.5%
NR2E3 ag-1 = NR2E3 (human) agonism; GST-NR2E3/biotin-RetCOR TR-FRET, 1536-well; inhibition of corepressor binding, % at 4.78 µM; 320,000 compounds, 0.12% hits; AID 2300;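 active means percent inhibition above the cutoff of mean plus 3 SD of all tested compounds, set per screening campaign, cut at about 20% in these data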
Target sequence (Q9Y5X4 whole entry, looked up): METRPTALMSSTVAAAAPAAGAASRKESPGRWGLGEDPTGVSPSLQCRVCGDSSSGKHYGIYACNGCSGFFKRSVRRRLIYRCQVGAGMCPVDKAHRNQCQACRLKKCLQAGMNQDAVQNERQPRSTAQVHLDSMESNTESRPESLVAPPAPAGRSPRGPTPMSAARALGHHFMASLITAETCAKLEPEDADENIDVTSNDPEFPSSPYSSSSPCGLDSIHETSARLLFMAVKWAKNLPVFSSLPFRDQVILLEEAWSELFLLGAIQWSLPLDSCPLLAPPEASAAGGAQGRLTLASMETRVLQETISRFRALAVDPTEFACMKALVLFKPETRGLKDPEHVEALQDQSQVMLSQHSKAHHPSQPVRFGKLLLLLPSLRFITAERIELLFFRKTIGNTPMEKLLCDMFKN
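Material: NR2E3–RetCOR corepressor complex / Incubation: Compound–protein incubation for 5 h at 4 °C / Dosing: compound at 4.8 µM, single dose / Detection: time-resolved FRET / Benchmarks: high control biotin, low control 0.6% DMSO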
NR2E3 ag-2 = activates human NR2E3 receptor; CHO-S Gal4-NCOR/VP16-NR2E3 two-hybrid, luciferase; inhibition of corepressor binding, % at 3.98 µM; Q9Y5X4; 360,000 compounds, 0.35% hits;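 active means inhibition above the mean of all tested compounds plus 3 SD, cut at about 70% in these data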;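 further: higher means lower luciferase signal from less NR2E3 corepressor binding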
GalR3 antag = blocks the human galanin receptor 3; HEK293 GalR3-CNG cAMP membrane potential fluorescence; galR3 body fused to GalR1 C-terminus; inhibition, % at 3 µM; 360,000 compounds, 0.44% hits;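 active means inhibition above the screen-wide average plus 3 SD, cut at about 13% in these data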;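 further: forskolin and galanin both at EC90 stimulate the cells; cAMP rise reported by CNG channel membrane potential dye signal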
Target sequence (O60755 1-299 limits assumed): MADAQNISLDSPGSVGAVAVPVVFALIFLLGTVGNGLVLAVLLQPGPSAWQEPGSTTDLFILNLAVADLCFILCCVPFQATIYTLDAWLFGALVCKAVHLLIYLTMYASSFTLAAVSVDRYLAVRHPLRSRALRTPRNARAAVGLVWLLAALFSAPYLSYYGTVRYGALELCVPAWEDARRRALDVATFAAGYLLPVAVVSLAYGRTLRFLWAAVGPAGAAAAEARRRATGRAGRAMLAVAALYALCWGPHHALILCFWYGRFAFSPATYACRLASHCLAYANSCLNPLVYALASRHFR
NR2E3 ag confirm = confirmation of human NR2E3 agonists; CHO-S mammalian two-hybrid NR2E3-NCOR, luciferase luminescence; shares compounds with NR2E3 ag-2; 2,300 compounds, 51% hits; inhibition, % at 3.98 µM;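 active means average inhibition above a cutoff equal to the mean inhibition of all tested compounds plus one SD, cut at about 70% in these data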
GAL4-VP16 luc = GAL4-VP16 reporter inhibition in NR2E3 agonist counterscreen | shares compounds with NR2E3 ag-2 | CHO-S GAL4-VP16 luciferase reporter, luminescence | inhibition, % at 3.98 µM | 2,300 compounds, 29% hits | AID 624379;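 active means mean inhibition above a cutoff equal to the average over all tested compounds plus one standard deviation, cut at about 70% in these data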;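 further: luciferase from a UAS reporter driven by GAL4-VP16 transactivation; higher means less reporter light so more repression of VP16 activity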
Of the large screens only hits and unclear results are named; the others gave an inactive call (follow-up assays come after a bar, where shown). This is a sample that favours compounds with a hit; in the whole collection about 1.8% have one here.

COc1ccc(C)cc1NC(=O)COC(=O)c1ccc2c(c1)OCCO2	none
COc1cc(-c2ccc3c(=O)c4ccccc4n(C)c3c2)cc(OC)c1OC	none
O=C(C1=C(O)C(=O)N(CCc2ccccc2)C1c1cccs1)c1ccco1 (centres undefined)	none
CC1Sc2ccc(S(=O)(=O)N3CCC(C(=O)Nc4cccc(Cl)c4)CC3)cc2NC1=O (centres undefined)	none | NR2E3 ag confirm inactive | GAL4-VP16 luc inactive
Nc1c(Cl)cc(-c2csc(N3CCCC3c3nc4cc(Cl)c(Cl)cc4n3CCCO)n2)cc1Cl (centres undefined)	none
Cc1csc2c(N3CCN(C(=O)Nc4ccccc4)CC3)ncnc12	none
Cc1ccc(Cc2c(-c3ccc(C)cc3)nc3c(Cl)cc(C(F)(F)F)cn23)cc1	none (no result: NR1D1 modulator, PG9 Ab binder, NR2E3 ag-1, GalR3 antag) | NR2E3 ag confirm inactive | GAL4-VP16 luc inactive
O=C(NCC1CCCO1)c1nn2c(C(F)(F)F)cc(-c3ccco3)nc2c1Cl (centres undefined)	none
CCC(=O)N1CCc2cc(S(=O)(=O)Nc3ccc4c(c3)OCCO4)ccc21	none | NR2E3 ag confirm 89 | GAL4-VP16 luc 78
N#CC(c1cccc(Cl)c1)c1ccc2c(C(F)(F)F)cc(C(F)(F)F)nc2n1 (centres undefined)	NR2E3 ag-2 110.3 | NR2E3 ag confirm 99.4 | GAL4-VP16 luc 90.6
CC(=O)N1CCN(c2ccc(OCC3CO[C@](Cn4ccnc4)(c4ccc(Cl)cc4Cl)O3)cc2)CC1 (some centres undefined)	none (no result: PG9 Ab binder, NR2E3 ag-1, NR2E3 ag-2, GalR3 antag)
Cc1cccc(C)c1Nc1c(-c2ccccn2)nc2ccccn12	NR2E3 ag-2 76.8 | NR2E3 ag confirm inactive | GAL4-VP16 luc inactive
Cc1cc(OCc2cc(C(=O)NC3CCC3)no2)cc(C)c1Cl	none (no result: NR1D1 modulator, PG9 Ab binder, GalR3 antag)
CC(C)[C@H](N)C(=O)O	none (no result: PG9 Ab binder, NR2E3 ag-1, NR2E3 ag-2, GalR3 antag)
CC1Cc2cc(S(=O)(=O)N3CCC(C(=O)N4CCN(c5ccccc5F)CC4)CC3)ccc2N1C(=O)C1CC1 (centres undefined)	NR2E3 ag-2 74 | NR2E3 ag confirm inactive | GAL4-VP16 luc inactive
CC(=O)O[C@H]1[C@H](OC(C)=O)C[C@]2(OC(C)=O)C[C@H]1OC2=O	none (no result: PG9 Ab binder, NR2E3 ag-1, NR2E3 ag-2, GalR3 antag)
CC(C)c1ccc(/C=C(\c2nc3ccccc3[nH]2)S(=O)(=O)c2ccccc2)cc1	NR2E3 ag-2 100 | NR2E3 ag confirm 97 | GAL4-VP16 luc inactive
CC(=O)NC(=S)Nc1ccc(NC(=S)NC(=O)/C=C/c2ccco2)cc1	none
CCC(=O)N[C@H]1C[C@@H]2O[C@@H](CO)CC[C@@H]2O[C@@H]1CCc1ccc(-c2cccc(OC)c2)cc1	none (no result: PG9 Ab binder, NR2E3 ag-1, NR2E3 ag-2, GalR3 antag)
CC(C)CN1C(=O)[C@]2(CC(=O)N(C)C2c2ccccc2)c2cc(-n3cc(CCCC#N)nn3)ccc21 (some centres undefined)	none (no result: PG9 Ab binder, NR2E3 ag-1, NR2E3 ag-2, GalR3 antag)
Cc1nc2cc(NCc3nc4ccccc4n3Cc3ccccc3)ccc2n1C	none | NR2E3 ag confirm inactive | GAL4-VP16 luc inactive
Cc1cccc2c(=O)cc(C(F)(F)F)[nH]c12	none
Cc1ccccc1C(=O)NC1CCCCN(Cc2cccc(C(F)(F)F)c2)C1=O (centres undefined)	none (no result: PG9 Ab binder, NR2E3 ag-1, NR2E3 ag-2, GalR3 antag)
Cc1ccc(S(=O)(=O)N2CCC(=O)N(CCOCc3ccc(C(F)(F)F)cc3)CC2)cc1	NR2E3 ag-2 81.3 | NR2E3 ag confirm 88.3 | GAL4-VP16 luc 70.8
COC1=C(C)C(=O)C2=C(C1=O)C1C3CC4=C(C(=O)C(OC)=C(C)C4=O)C(CNC(=O)C(C)=O)N3C(C#N)C(C2)N1C (centres undefined)	NR2E3 ag-2 102.2 (no result: NR2E3 ag-1) | NR2E3 ag confirm 99.6 | GAL4-VP16 luc 95.2
C/C(=N\NC(=S)NC1CCCCC1)c1ccc(O)cc1	none
Cc1ccc(/C=C2\SC(=S)N(CCCC(=O)Nc3ccccn3)C2=O)cc1	none | NR2E3 ag confirm inactive | GAL4-VP16 luc 92.9
O=C(NCC1CCN(C(=O)C(=O)c2cccs2)CC1)c1ccc2c(c1)CCO2	none (no result: NR2E3 ag-1, NR2E3 ag-2)
CCCN1CCS(=O)(=O)N(Cc2cn(Cc3ccc(C)cc3)nn2)C(C(=O)OC)C1 (centres undefined)	none (no result: PG9 Ab binder, NR2E3 ag-1, NR2E3 ag-2, GalR3 antag)
Cc1ccccc1N=Nc1c(C)[nH]n(C(N)=S)c1=O	none | NR2E3 ag confirm inactive | GAL4-VP16 luc inactive
Cc1ccc(/C=C2\SC(=S)N(CCCC(=O)Nc3ccc(O)cc3)C2=O)cc1	NR2E3 ag-2 77.8 | NR2E3 ag confirm inactive | GAL4-VP16 luc inactive
COc1ccccc1CNc1nc(NCc2ccc3occc3c2)c2sccc2n1	none (no result: NR2E3 ag-1) | NR2E3 ag confirm inactive | GAL4-VP16 luc inactive
COC(=O)[C@]12C[C@H](CC(=O)NCC3CCCCC3)C(=O)N(Cc3ccc(Cl)cc3Cl)C1=C[C@H](C1CCCC1)O[C@@H]2C	none (no result: PG9 Ab binder, NR2E3 ag-1, NR2E3 ag-2, GalR3 antag)
Brc1ccccc1OCCCCn1cnc2ccccc21	none
COC(=O)[C@]12C[C@H](CC(=O)NCCc3ccccc3OC)C(=O)N(CCc3ccc(OC)c(OC)c3)C1=C[C@H](C(C)(C)C)O[C@@H]2C	none (no result: PG9 Ab binder, NR2E3 ag-1, NR2E3 ag-2, GalR3 antag)
COc1cccc(C=Nc2ccc3c(c2)OCCO3)c1O	NR2E3 ag-2 74.0 (no result: NR1D1 modulator, PG9 Ab binder, GalR3 antag) | NR2E3 ag confirm inactive | GAL4-VP16 luc inactive
Cc1ccc(OCc2cc(C(=O)NC3CCCCC3)no2)cn1	NR2E3 ag-2 83 | NR2E3 ag confirm inactive | GAL4-VP16 luc inactive
CC(C)c1cccc(-c2csc(C(C)(O)c3ccncc3)n2)c1 (centres undefined)	NR2E3 ag-2 85 (no result: NR2E3 ag-1) | NR2E3 ag confirm 93 | GAL4-VP16 luc 80
COc1ccc(OC)c(NC(=O)c2nnn(Cc3ccccc3C)c2N)c1	none | NR2E3 ag confirm 80.2 | GAL4-VP16 luc inactive
Cc1ccc(C)c(NC(=O)c2ccccc2NS(=O)(=O)c2cc([N+](=O)[O-])ccc2C)c1	NR2E3 ag-2 85.5 | NR2E3 ag confirm 99.3 | GAL4-VP16 luc 89.0
CC12CCC(=O)C=C1CCC1C2CCC2(C)C(c3csc(N)n3)CCC12 (centres undefined)	NR2E3 ag-2 75.2 (no result: NR2E3 ag-1) | NR2E3 ag confirm 94.1 | GAL4-VP16 luc 76.2
COc1ccc(NC(=O)/C(Cl)=C(/Cl)S(=O)Cc2ccccc2)cn1 (centres undefined)	NR2E3 ag-2 90 | NR2E3 ag confirm 95 | GAL4-VP16 luc inactive
CC(Cl)C(=O)N1CCC(C(=O)NC2CCCc3ccccc32)CC1 (centres undefined)	none (no result: PG9 Ab binder, NR2E3 ag-1, NR2E3 ag-2, GalR3 antag)
COC(=O)[C@H](C)NC(=O)C(Cc1ccc2c(c1)OCO2)NC(C)=O (some centres undefined)	none (no result: PG9 Ab binder, NR2E3 ag-1, NR2E3 ag-2, GalR3 antag)
COc1ccc(/C=C/C(=O)NC(=S)N2CCOCC2)cc1	none
COc1ccc2oc(C(=O)NCc3cc(OC)c(OC)cc3OC)c(C)c2c1	NR2E3 ag-2 75 | NR2E3 ag confirm inactive | GAL4-VP16 luc inactive
CCC(Cc1ccccc1)NS(=O)(=O)c1ccc2c(c1)NC(=O)C(C)S2 (centres undefined)	none | NR2E3 ag confirm inactive | GAL4-VP16 luc inactive
O=C1CSc2ccc(C(=O)N3CCCC(C(=O)N4CCOCC4)C3)cc2N1 (centres undefined)	none (no result: PG9 Ab binder, NR2E3 ag-1, NR2E3 ag-2, GalR3 antag)
COc1ccc(-c2nn(-c3ccccc3)cc2/C=N/O)cc1OC	none | NR2E3 ag confirm inactive | GAL4-VP16 luc inactive
Cc1ccc(NC(=O)c2sc3ncn(CC(=O)N4CCN(c5ccccn5)CC4)c(=O)c3c2C)cc1Cl	none
Cc1cc(C)c(C)c(S(=O)(=O)N2CCN(c3ncnc4ccccc34)CC2)c1C	none | NR2E3 ag confirm 89 | GAL4-VP16 luc inactive

Compound activity (PubChem BioAssay)
